Assay results: article PMC3149718 (Molecular and cellular biochemistry, 2011)
Residue numbers refer to the chain shown, from its start.

Columns and labels:
[1] = molecular target: T1, 89-residue L-CPTI C-terminal peptide, W391A mutant (Rattus norvegicus, UniProt P32198, W391A); experiment: Direct binding of fluorescent cis-parinaroyl-CoA
T1 sequence (P32198 381-469 W391A): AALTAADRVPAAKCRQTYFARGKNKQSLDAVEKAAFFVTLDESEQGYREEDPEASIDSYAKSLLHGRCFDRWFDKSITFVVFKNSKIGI

[2] = molecular target: T2, 89-residue L-CPTI C-terminal peptide, W452A mutant (Rattus norvegicus, UniProt P32198, W452A); experiment: Direct binding of fluorescent cis-parinaroyl-CoA
T2 sequence (P32198 381-469 W452A): T1 sequence (P32198 381-469 W391A) with A11W, W72A

[3] = molecular target: T3, 89-residue L-CPTI C-terminal peptide, wild-type (WT) (Rattus norvegicus, UniProt P32198); experiment: FRET from CPTI aromatic amino acids to bound cis-parinaroyl-CoA; type: binding
T3 sequence (P32198 381-469): T1 sequence (P32198 381-469 W391A) with A11W
Outline: (§1)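 Peptide (0.1 µM in PBS, pH 7.4) was titrated with cis-parinaroyl-CoA at 24°C (0–1000 nM in methods; 0–250 nM in legend), with excitation at 280 nm and a 300–450 nm scan. Spectra were background-corrected and each averaged from 5 replicates. […] Distance was obtained by the Förster equation. Values are mean ± SE, n=5.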

[4] = molecular target: T1, 89-residue L-CPTI C-terminal peptide, W391A mutant; experiment: as above; type: binding
Outline: as §1

[5] = molecular target: T2, 89-residue L-CPTI C-terminal peptide, W452A mutant; experiment: as above; type: binding
Outline: as §1

[6] = molecular target: T3, 89-residue L-CPTI C-terminal peptide, wild-type (WT); experiment: Displacement of bound cis-parinaroyl-CoA by palmitoyl-CoA; type: binding; settings: palmitoyl-CoA 0–150nM
Outline: (§2)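 Purified 89-residue peptide (0.1 µM in PBS, pH 7.4) was preincubated with 50 nM cis-parinaroyl-CoA for 5 min at 24°C. It was then titrated with palmitoyl-CoA (0–150 nM stated for WT). Excitation was 310 nm and emission was read at 426 nm. Displacement was taken from the fall in fluorescence and plotted as percent change, and Ki was then calculated.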

[7] = molecular target: T1, 89-residue L-CPTI C-terminal peptide, W391A mutant; experiment: as above; type: binding; settings: mutant peptides (W391A), range given for both mutants
Outline: as §2

[8] = molecular target: T2, 89-residue L-CPTI C-terminal peptide, W452A mutant; experiment: as above; type: binding; settings: mutant peptides (W452A), range given for both mutants
Outline: as §2

[9] = molecular target: T1, 89-residue L-CPTI C-terminal peptide, W391A mutant; experiment: Quenching of intrinsic aromatic amino acid fluorescence by palmitoyl-CoA; type: binding; settings: read-out: Quenching Kd, quenching of aromatic amino acid fluorescence of 0.1 µM W391A peptide
[10] = molecular target: T2, 89-residue L-CPTI C-terminal peptide, W452A mutant; experiment: as above; type: binding; settings: read-out: Quenching Kd, quenching of aromatic amino acid fluorescence of 0.1 µM W452A peptide

binding affinity weaker than WT ([1]; mutant (W391A) versus WT, range given for both mutants) | Kd ([1]; read-out: Cpn-CoA Kd, W391A peptide 0.1 µM, PBS pH 7.4, 24°C, direct fluorescence) | binding affinity weaker than WT ([2]; mutant (W452A) versus WT, range given for both mutants) | Kd ([2]; read-out: Cpn-CoA Kd, W452A peptide 0.1 µM, PBS pH 7.4, 24°C, direct fluorescence) | intermolecular distance determined from the increased acceptor fluorescence ([3]; CPTI WT, acceptor (cis-parinaroyl-CoA) fluorescence) | Donor Emission R (intermolecular distance) ([3]; from donor (CPTI WT) quenching, Förster equation) | Kd ([3]; read-out: Donor Emission Kd, from decrease in donor (CPTI WT) fluorescence) | Donor Emission R (intermolecular distance) ([4]; from donor (W391A) quenching) | Kd ([4]; read-out: Donor Emission Kd, from decrease in donor (W391A) fluorescence) | Donor Emission R (intermolecular distance) ([5]; from donor (W452A) quenching) | Kd ([5]; read-out: Donor Emission Kd, from decrease in donor (W452A) fluorescence) | displacement of cis-parinaroyl-CoA [6] | cis-parinaroyl-CoA displacement [7] | cis-parinaroyl-CoA displacement [8] | Kd [9] | Kd [10] | SMILES
5–7 fold | 0.052 ± 0.008 µM | 5–7 fold | 0.067 ± 0.01 µM | 38±1 Å | 28 ± 1 Å | 0.035 ± 0.01 µM | 23.9 ± 0.6 Å | 0.088 ± 0.009 µM | 24.3 ± 0.6 Å | 0.051 ± 0.005 µM |  |  |  |  |  | CC/C=C/C=C\C=C/C=C/CCCCCCCC(=O)SCCNC(=O)CCNC(=O)[C@H](O)C(C)(C)COP(=O)(O)OP(=O)(O)OC[C@H]1O[C@@H](n2cnc3c(N)ncnc32)[C@H](O)[C@@H]1OP(=O)(O)O (relative stereo) [cis-parinaroyl-CoA]
 |  |  |  |  |  |  |  |  |  |  | approximately 70% | 50–60% | 50–60% | 0.009 ± 0.001 µM | 0.016 ± 0.002 µM | CCCCCCCCCCCCCCCC(=O)SCCNC(=O)CCNC(=O)[C@H](O)C(C)(C)COP(=O)(O)OP(=O)(O)OC[C@H]1O[C@@H](n2cnc3c(N)ncnc32)[C@H](O)[C@@H]1OP(=O)(O)O [palmitoyl-CoA]
